Source: paper PMC11324745 (Nature Communications, 2024)

Legend:
[1] = tested on: DLD1 BRCA2-KO (BRCA2 -/-, null) cells; experiment: Colony survival assay, DLD1 BRCA2-KO; type: cell-based; conditions: DLD1 isogenic pair, vs BRCA2-WT
Procedure, shortened: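 Isogenic pairs (DLD1 in RPMI; HCT 116 in DMEM; each with 10% FBS, glutamine, non-essential amino acids) seeded in 24-well plates: 800 cells/well for BRCA-null and 200 cells/well for wild-type. Test compound exposure with medium changed every 2–3 days for 10–12 days. Fixed in water:ethanol:acetic acid 5:4:1, stained with 0.5% crystal violet for 2 h, colonies counted manually. Mean ± S.E.M.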

[2] = tested on: Brca1^cc/cc MEFs; experiment: Colony survival assay, Brca1 cc/cc MEFs; type: cell-based, mouse; conditions: vs Brca1-WT MEFs
[3] = biological target: Polθ-hel (Homo sapiens, UniProt O75417); conditions: cited from earlier work
[4] = tested on: BRCA1-deficient cells; conditions: read-out: IC50 in BRCA1-deficient cells; cited from earlier work
[5] = tested on: Brca1^Δ11;Δ11 MEFs; conditions: cited from earlier work

Polθ-hel, sequence (O75417 1-894): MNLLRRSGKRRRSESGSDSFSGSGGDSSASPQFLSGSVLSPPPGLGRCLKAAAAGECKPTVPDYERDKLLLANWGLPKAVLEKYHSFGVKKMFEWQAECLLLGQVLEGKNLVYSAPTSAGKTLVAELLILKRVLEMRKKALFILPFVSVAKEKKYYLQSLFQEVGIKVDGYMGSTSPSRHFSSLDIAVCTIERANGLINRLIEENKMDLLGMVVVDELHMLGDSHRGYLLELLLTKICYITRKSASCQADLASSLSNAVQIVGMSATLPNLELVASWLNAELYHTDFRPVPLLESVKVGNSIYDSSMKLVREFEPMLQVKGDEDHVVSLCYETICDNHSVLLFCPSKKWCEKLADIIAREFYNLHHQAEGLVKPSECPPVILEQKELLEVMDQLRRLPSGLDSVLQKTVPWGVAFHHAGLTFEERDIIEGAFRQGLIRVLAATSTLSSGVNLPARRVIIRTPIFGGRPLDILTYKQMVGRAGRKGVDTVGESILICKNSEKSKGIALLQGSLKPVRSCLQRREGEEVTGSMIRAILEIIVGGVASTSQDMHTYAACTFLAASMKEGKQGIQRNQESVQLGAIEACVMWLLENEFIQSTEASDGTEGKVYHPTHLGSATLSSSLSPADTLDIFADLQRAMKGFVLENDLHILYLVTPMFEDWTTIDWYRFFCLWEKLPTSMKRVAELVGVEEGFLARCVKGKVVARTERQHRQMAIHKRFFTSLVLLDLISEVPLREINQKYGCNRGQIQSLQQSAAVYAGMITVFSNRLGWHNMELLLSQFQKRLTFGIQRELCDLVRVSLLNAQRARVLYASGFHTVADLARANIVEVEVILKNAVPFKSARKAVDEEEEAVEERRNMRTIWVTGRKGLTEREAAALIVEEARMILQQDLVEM

Structure (SMILES) | colony survival, killing of BRCA2-KO cells [1] | colony survival, killing of Brca1 cc/cc MEFs [2] | inhibition of Polθ-hel ssDNA binding [3] | IC50 [4] | activity against Brca1 Δ11 MEFs [5]
CO[C@@H]1[C@@H](OC(N)=O)[C@@H](O)[C@H](Oc2ccc3c(O)c(NC(=O)c4ccc(O)c(CC=C(C)C)c4)c(=O)oc3c2C)OC1(C)C [Novobiocin] | selective killing of BRCA2-KO cells at significantly higher concentrations | no preferential killing of these cells up to 10 μM | inhibits Polθ-hel ssDNA binding | 50 to 100 µM | 
Cc1cccc(N(C)C(=O)[C@@H]2[C@H](O)CCN2c2nc(C)cc(C(F)(F)F)c2C#N)c1 [ART558] |  |  |  |  | relatively modest activity
